According to ChEMBL document CHEMBL1949587 (Bioorg Med Chem, 2012):
Activity calls are given as the source filed them. No cut-off for these calls is given here.

What was measured:
[1] = test system: ASPC1; assay: Antiproliferative activity against human AsPC1 cells assessed as cell growth inhibition; type: cell-based
[2] = test system: CAPAN-1; assay: Antiproliferative activity against human Capan1 cells assessed as cell growth inhibition; type: cell-based
[3] = target: Hepatocyte growth factor receptor (Homo sapiens, UniProt P08581); assay: Inhibition of MET
[4] = Cmax in nude mouse at 30 mg/kg, po by LC-MS/MS analysis; type: ADME, organism-based; set-up: dose 30 mg/kg, route oral; conditions: in vivo
In short: (§1)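 Female nude mice given single oral dose in DMSO/Cremophor EL/1% Tween 80 (1:1:8 v/v/v) by stomach sonde. Blood taken at 30 min, 1, 2, 4, 7 and 24 h (n = 2/time point). Plasma precipitated with CH3CN/MeOH plus internal standard, filtered, measured by LC-MS/MS (LLOQ 20 ng/mL). Parameters by non-compartmental analysis; CL given as CL/F.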

[5] = Cytotoxicity in fibroblast cells assessed as morphological change at 4 to 20 uM; type: cell-based
[6] = test system: MCF7; assay: Antiproliferative activity against human MCF7 cells assessed as cell growth inhibition; type: cell-based
[7] = test system: C32; assay: Antiproliferative activity against human C32 cells assessed as cell growth inhibition; type: cell-based
[8] = test system: T47D; assay: Antiproliferative activity against human T47D cells assessed as cell growth inhibition; type: cell-based
[9] = test system: Calu-6; assay: Antiproliferative activity against human Calu6 cells assessed as cell growth inhibition; type: cell-based
[10] = target: Ephrin type-A receptor 2 (Homo sapiens, UniProt P29317); assay: Inhibition of EPHA2
[11] = AUC (0 to 24 hrs) in nude mouse at 30 mg/kg, po by LC-MS/MS analysis; type: ADME, organism-based; set-up: time < 24 hr, dose 30 mg/kg, route oral; conditions: plasma
[12] = Antiproliferative activity against human COLO320DM cells assessed as cell growth inhibition; type: cell-based; conditions: COLO 320DM
[13] = test system: HUVEC; assay: Antiangiogenic activity in HUVEC co-cultured with fibroblasts assessed as inhibition of capillary-like tube formation at 4 uM after 11 days by microscopic staining method relative to control; type: functional; conditions: Homo sapiens, 264 h
In short: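 Commercial co-culture kit of HUVEC and fibroblasts, given compound at final 4 or 20 μM and held at 37 °C, 5% CO₂ for 11 days. Tubes fixed with 70% ethanol and stained for CD31, then photographed under a microscope. Tube area quantified by image analysis and inhibition calculated against control taken as 100%.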

[14] = test system: HCT-15; assay: Antiproliferative activity against human HCT15 cells assessed as cell growth inhibition; type: cell-based
[15] = target: Cyclin-dependent kinase 2 (Homo sapiens, UniProt P24941); assay: Inhibition of CDK2
[16] = target: Tyrosine-protein kinase ABL1 (Homo sapiens, UniProt P00519); assay: Inhibition of ABL
[17] = target: Vascular endothelial growth factor receptor 2 (Homo sapiens, UniProt P35968); assay: Inhibition of VEGFR2
Chain of Vascular endothelial growth factor receptor 2 (P35968 whole entry): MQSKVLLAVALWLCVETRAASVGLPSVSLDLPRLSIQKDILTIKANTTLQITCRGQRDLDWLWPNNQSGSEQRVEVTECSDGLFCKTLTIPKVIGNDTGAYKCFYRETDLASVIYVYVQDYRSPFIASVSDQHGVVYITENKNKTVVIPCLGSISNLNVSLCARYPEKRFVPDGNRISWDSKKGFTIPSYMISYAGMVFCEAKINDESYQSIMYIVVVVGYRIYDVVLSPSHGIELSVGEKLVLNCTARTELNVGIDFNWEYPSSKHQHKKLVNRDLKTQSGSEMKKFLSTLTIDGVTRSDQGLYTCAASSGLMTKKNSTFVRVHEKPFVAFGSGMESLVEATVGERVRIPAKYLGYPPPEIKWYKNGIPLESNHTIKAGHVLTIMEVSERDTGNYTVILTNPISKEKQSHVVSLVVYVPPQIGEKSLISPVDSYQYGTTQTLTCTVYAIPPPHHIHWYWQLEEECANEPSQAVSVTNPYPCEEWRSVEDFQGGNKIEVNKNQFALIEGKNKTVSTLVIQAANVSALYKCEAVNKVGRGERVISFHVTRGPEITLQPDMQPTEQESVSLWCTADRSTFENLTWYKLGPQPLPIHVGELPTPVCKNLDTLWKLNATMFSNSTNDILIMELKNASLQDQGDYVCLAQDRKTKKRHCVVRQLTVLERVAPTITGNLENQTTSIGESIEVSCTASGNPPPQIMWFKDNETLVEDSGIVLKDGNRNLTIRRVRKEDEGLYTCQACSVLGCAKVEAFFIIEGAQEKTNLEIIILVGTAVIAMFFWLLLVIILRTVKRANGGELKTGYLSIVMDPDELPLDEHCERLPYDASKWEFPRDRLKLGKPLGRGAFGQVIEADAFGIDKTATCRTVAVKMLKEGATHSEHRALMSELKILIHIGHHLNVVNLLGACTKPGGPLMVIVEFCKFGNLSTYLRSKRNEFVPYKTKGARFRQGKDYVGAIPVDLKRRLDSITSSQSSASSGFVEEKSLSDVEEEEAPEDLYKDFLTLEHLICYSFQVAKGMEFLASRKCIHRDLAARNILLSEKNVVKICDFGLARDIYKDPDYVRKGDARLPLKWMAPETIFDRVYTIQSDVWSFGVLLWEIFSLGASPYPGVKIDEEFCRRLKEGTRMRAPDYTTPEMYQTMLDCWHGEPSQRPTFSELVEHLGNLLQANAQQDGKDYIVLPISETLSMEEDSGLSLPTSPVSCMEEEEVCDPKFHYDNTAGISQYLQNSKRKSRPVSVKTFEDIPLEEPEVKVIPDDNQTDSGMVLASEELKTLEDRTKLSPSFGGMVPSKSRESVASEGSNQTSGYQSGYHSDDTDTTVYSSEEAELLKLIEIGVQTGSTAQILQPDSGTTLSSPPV

[18] = test system: PANC-1; assay: Antiproliferative activity against human PANC1 cells assessed as cell growth inhibition; type: cell-based
[19] = target: Leukocyte tyrosine kinase receptor (Homo sapiens, UniProt P29376); assay: Inhibition of LTK
[20] = target: Proto-oncogene tyrosine-protein kinase Src (Homo sapiens, UniProt P12931); assay: Inhibition of Src
Chain of Proto-oncogene tyrosine-protein kinase Src (P12931 2-536 limits assumed): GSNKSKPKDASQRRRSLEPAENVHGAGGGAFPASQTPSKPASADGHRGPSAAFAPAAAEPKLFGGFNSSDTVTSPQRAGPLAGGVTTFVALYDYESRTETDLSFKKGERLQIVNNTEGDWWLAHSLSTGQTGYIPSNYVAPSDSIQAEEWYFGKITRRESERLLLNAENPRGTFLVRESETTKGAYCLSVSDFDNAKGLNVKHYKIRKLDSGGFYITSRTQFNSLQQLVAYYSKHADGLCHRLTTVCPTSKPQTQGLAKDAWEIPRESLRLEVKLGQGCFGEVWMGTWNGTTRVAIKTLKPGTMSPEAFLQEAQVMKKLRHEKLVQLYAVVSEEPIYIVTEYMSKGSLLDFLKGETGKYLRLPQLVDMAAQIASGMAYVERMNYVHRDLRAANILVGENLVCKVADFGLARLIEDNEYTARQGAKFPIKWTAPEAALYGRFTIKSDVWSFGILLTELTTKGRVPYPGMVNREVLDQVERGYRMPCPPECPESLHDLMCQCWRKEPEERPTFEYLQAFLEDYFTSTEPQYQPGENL

[21] = Clearance in mouse liver microsome at 5 uM after 60 mins by LC-MS/MS analysis; type: ADME; conditions: liver microsomes, read-out: CLH
In short: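 Test compound at 5 µM incubated with mouse liver microsomes, 1.0 mg protein/mL, in 50 mM potassium phosphate pH 7.4 at 37 °C. Started by adding NADPH generating system (glucose 6-phosphate 3.2 mM, β-NADP 2.6 mM, MgCl2 6.5 mM). Substrate depletion measured against internal standard. Intrinsic clearance is the first-order decay constant normalized to protein.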

[22] = target: Insulin receptor (Homo sapiens, UniProt P06213); assay: Inhibition of INSR
Chain of Insulin receptor (P06213 28-758 limits assumed): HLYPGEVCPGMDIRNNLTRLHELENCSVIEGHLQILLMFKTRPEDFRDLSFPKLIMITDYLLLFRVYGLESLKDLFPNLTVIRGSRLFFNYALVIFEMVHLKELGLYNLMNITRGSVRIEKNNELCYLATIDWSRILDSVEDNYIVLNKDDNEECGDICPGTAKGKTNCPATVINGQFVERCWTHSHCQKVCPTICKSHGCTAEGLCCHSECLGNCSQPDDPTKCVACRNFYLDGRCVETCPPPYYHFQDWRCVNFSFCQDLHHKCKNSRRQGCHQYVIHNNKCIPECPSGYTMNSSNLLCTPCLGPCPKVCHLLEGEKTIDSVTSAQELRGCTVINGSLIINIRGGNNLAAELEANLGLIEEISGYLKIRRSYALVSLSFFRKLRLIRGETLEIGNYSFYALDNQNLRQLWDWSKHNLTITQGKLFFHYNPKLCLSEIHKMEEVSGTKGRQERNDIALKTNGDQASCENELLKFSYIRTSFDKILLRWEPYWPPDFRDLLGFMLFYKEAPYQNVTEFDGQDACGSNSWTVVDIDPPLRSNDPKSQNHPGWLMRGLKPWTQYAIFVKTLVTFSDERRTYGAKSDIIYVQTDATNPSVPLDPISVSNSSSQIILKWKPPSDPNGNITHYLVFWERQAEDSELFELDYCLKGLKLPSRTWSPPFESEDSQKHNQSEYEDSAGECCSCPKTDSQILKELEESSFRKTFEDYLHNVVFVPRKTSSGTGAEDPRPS
Chain of Insulin receptor (P06213 763-1382 limits assumed): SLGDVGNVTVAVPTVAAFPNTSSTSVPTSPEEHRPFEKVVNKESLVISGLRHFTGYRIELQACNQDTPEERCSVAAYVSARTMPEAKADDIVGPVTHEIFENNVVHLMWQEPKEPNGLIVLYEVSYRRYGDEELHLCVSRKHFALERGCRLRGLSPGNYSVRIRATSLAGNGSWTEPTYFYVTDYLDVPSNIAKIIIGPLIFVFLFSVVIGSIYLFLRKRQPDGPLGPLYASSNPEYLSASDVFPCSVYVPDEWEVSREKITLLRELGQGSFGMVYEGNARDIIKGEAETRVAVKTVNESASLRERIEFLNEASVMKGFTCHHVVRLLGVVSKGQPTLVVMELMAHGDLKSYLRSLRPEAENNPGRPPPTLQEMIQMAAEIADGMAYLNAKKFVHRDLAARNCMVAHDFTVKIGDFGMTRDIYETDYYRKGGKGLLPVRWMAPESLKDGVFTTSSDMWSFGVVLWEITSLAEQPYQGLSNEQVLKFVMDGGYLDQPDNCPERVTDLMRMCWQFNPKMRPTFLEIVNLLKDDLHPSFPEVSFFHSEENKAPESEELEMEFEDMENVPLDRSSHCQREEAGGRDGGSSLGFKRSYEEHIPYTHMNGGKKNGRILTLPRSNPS

[23] = test system: NCI-H441; assay: Antiproliferative activity against human NCI-H441 cells assessed as cell growth inhibition; type: cell-based
[24] = test system: COLO 205; assay: Antiproliferative activity against human COLO205 cells assessed as cell growth inhibition; type: cell-based
[25] = test system: BXPC-3; assay: Antiproliferative activity against human BxPC3 cells assessed as cell growth inhibition; type: cell-based
[26] = Antiproliferative activity against human IGROV1/T8 cells assessed as cell growth inhibition; type: cell-based; conditions: IGROV-1
[27] = test system: Huh-7; assay: Antiproliferative activity against human HuH7 cells assessed as cell growth inhibition; type: cell-based
[28] = test system: CCRF-CEM; assay: Antiproliferative activity against human CCRF-CEM cells assessed as cell growth inhibition; type: cell-based
[29] = Antiproliferative activity against human KPL4 cells assessed as cell growth inhibition; type: cell-based
[30] = Antiproliferative activity against human JOK1 cells assessed as cell growth inhibition; type: cell-based
[31] = Antiproliferative activity against human MDA-MB-435S cells assessed as cell growth inhibition; type: cell-based
[32] = Tmax in nude mouse at 30 mg/kg, po by LC-MS/MS analysis; type: ADME, organism-based; set-up: dose 30 mg/kg, route oral; conditions: in vivo; in short: as §1
[33] = test system: NCI-H460; assay: Antiproliferative activity against PTX-resistant human NCI-H460 cells assessed as cell growth inhibition; type: cell-based
[34] = target: Tyrosine-protein kinase receptor UFO (Homo sapiens, UniProt P30530); assay: Inhibition of AXL
[35] = Half life in nude mouse at 30 mg/kg, po by LC-MS/MS analysis; type: ADME, organism-based; set-up: dose 30 mg/kg, route oral; conditions: in vivo; in short: as §1
[36] = test system: Calu-6; assay: Antiangiogenic activity in human Calu6 cells xenografted in BALB/c mouse assessed as microvessel density reduction at 1 to 10 mg/kg, po qd for 11 days measured 24 hrs after last postdose by immunohistochemical staining method; type: functional, organism-based
In short: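 Female Balb/c nude mice given Calu-6 cells s.c. in the flank, 5.0×10⁶ cells per mouse. Dosing was oral, once daily for 11 days, starting once tumors reached 150 mm³. Tumors taken 24 h after the last dose and frozen-sectioned from the mid-portion. Vessels stained with anti-mouse CD31 and counted by image analysis. Density decrease expressed against control.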

[37] = target: Macrophage-stimulating protein receptor (Homo sapiens, UniProt Q04912); assay: Inhibition of RON
Chain of Macrophage-stimulating protein receptor (Q04912 25-304 limits assumed): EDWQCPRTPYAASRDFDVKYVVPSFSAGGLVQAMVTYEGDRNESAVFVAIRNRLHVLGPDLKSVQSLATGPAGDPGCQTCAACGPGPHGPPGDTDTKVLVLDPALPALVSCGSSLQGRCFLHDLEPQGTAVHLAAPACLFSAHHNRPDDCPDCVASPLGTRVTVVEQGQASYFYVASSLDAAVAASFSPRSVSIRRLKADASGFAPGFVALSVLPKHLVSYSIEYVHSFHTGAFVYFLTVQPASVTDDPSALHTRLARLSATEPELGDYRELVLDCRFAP
Chain of Macrophage-stimulating protein receptor (Q04912 310-1400 limits assumed): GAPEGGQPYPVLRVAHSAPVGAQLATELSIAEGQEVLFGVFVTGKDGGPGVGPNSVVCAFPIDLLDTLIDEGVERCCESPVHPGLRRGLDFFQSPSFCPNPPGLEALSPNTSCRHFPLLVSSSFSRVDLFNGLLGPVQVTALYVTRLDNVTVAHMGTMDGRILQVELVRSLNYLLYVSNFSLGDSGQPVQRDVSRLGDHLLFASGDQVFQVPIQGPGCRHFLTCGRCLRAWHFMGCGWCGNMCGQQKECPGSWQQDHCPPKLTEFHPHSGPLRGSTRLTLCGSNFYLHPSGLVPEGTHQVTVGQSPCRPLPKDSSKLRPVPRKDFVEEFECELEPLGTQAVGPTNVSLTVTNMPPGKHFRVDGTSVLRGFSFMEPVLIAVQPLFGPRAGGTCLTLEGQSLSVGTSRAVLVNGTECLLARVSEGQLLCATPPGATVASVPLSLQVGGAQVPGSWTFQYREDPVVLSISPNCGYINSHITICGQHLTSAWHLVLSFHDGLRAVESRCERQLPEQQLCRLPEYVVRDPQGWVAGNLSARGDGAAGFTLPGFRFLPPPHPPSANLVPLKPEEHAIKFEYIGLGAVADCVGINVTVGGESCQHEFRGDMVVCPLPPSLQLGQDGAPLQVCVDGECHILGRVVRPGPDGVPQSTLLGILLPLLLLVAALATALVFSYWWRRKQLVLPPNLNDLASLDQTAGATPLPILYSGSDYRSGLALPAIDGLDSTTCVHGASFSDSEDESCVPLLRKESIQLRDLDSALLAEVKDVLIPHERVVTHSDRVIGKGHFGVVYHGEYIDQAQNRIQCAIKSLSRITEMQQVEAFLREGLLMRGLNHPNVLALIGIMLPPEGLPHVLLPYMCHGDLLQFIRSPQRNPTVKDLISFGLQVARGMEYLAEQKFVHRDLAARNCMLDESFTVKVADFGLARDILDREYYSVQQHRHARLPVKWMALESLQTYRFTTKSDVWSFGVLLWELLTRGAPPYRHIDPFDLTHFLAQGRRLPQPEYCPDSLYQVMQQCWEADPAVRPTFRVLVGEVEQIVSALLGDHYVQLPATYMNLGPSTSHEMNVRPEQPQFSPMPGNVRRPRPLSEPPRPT

[38] = test system: NCI-H460; assay: Antiproliferative activity against human NCI-H460 cells assessed as cell growth inhibition; type: cell-based
[39] = Antiproliferative activity against human KG1a cells assessed as cell growth inhibition; type: cell-based; conditions: KG-1a
[40] = test system: MKN-28; assay: Antiproliferative activity against human MKN28 cells assessed as cell growth inhibition; type: cell-based
[41] = test system: Mus musculus; assay: Toxicity in human Calu6 cells xenografted BALB/c mouse assessed as body weight change at 1 to 10 mg/kg, po qd for 11 days; type: organism-based, Calu-6; set-up: dose 1-10 mg/kg, route oral; conditions: in vivo, 264 h
In short: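 Calu-6 xenografts (5.0 × 10⁶ cells s.c., female Balb/c nude mice). Once tumors reached 150 mm³, oral dosing once daily for 11 days at 1, 3 and 10 mg/kg. Body weight change recorded as percent over the treatment period.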

[42] = Apparent oral clearance in nude mouse at 30 mg/kg, po by LC-MS/MS analysis; type: ADME, organism-based; set-up: dose 30 mg/kg, route oral; conditions: in vivo; in short: as §1
[43] = test system: DLD-1; assay: Antiproliferative activity against human DLD1 cells assessed as cell growth inhibition; type: cell-based
[44] = target: Receptor-type tyrosine-protein kinase FLT3 (Homo sapiens, UniProt P36888); assay: Inhibition of FLT3
[45] = target: Protein-tyrosine kinase 6 (Homo sapiens, UniProt Q13882); assay: Inhibition of BRK
Chain of Protein-tyrosine kinase 6 (Q13882 whole entry): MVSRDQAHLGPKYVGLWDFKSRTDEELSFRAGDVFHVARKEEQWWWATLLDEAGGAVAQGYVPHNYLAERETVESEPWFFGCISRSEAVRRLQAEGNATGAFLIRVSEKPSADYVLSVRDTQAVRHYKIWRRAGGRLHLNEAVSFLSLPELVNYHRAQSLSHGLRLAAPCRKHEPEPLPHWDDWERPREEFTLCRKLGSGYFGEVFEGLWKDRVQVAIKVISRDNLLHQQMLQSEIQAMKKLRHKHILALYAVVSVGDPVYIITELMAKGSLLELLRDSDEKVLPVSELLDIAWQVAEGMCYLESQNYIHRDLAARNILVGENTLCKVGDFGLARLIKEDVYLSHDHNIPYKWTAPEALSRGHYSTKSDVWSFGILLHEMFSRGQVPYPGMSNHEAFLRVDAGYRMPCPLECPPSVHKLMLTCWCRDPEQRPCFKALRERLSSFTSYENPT

COc1ccc(C(=O)NC[C@@H](O)CO)cc1/C=C/c1ccc(Cl)cc1
IC50 [1]: 55 µM | IC50 [2]: 47 µM | IC50 [3]: > 50 µM | Cmax [4]: 8270 ng/mL | Activity [5]: Non-toxic | IC50 [6]: 65 µM | IC50 [7]: 38 µM | IC50 [8]: 4.5 µM | IC50 [9]: 40 µM | IC50 [10]: > 50 µM | AUC(0-t) at 24 h [11]: 86400 ng·h/mL | IC50 [12]: 46 µM | inhibition at 4 µM [13]: 38% | IC50 [14]: 20 µM | IC50 [15]: > 50 µM | IC50 [16]: > 50 µM | IC50 [17]: > 50 µM | IC50 [18]: 39 µM | IC50 [19]: > 50 µM | IC50 [20]: > 50 µM | microsomal CLint at 5 µM [21]: 7 µL/min/mg | IC50 [22]: > 50 µM | IC50 [23]: 25 µM | IC50 [24]: 18 µM | IC50 [25]: 27 µM | IC50 [26]: 9.5 µM | IC50 [27]: 29 µM | IC50 [28]: 20 µM | IC50 [29]: 4.9 µM | IC50 [30]: 31 µM | IC50 [31]: 74 µM | Tmax [32]: 1 h | IC50 [33]: 19 µM | IC50 [34]: > 50 µM | half-life [35]: 7.8 h | Activity [36]: Active | IC50 [37]: > 50 µM | IC50 [38]: 15 µM | IC50 [39]: 17 µM | IC50 [40]: 15 µM | Activity [41]: Non-toxic | CL/F [42]: 5.8 mL/min/kg | IC50 [43]: 19 µM | IC50 [44]: > 50 µM | IC50 [45]: > 50 µM

COc1ccc(C(=O)NC[C@H](O)CO)cc1/C=C/c1ccc(Cl)cc1
IC50 [1]: 63 µM | IC50 [2]: 67 µM | IC50 [3]: > 50 µM | Cmax [4]: 9370 ng/mL | Activity [5]: Non-toxic | IC50 [6]: 63 µM | IC50 [7]: 46 µM | IC50 [8]: 7.2 µM | IC50 [9]: 54 µM | IC50 [10]: > 50 µM | AUC(0-t) at 24 h [11]: 90200 ng·h/mL | IC50 [12]: 61 µM | inhibition at 4 µM [13]: 41% | IC50 [14]: 29 µM | IC50 [15]: > 50 µM | IC50 [16]: > 50 µM | IC50 [17]: > 50 µM | IC50 [18]: 49 µM | IC50 [19]: > 50 µM | IC50 [20]: > 50 µM | microsomal CLint at 5 µM [21]: 12 µL/min/mg | IC50 [22]: > 50 µM | IC50 [23]: 34 µM | IC50 [24]: 18 µM | IC50 [25]: 51 µM | IC50 [26]: 12 µM | IC50 [27]: 27 µM | IC50 [28]: 30 µM | IC50 [29]: 15 µM | IC50 [30]: 38 µM | IC50 [31]: 69 µM | Tmax [32]: 1 h | IC50 [33]: 30 µM | IC50 [34]: > 50 µM | half-life [35]: 8.5 h | Activity [36]: Active | IC50 [37]: > 50 µM | IC50 [38]: 24 µM | IC50 [39]: 20 µM | IC50 [40]: 23 µM | Activity [41]: Non-toxic | CL/F [42]: 5.6 mL/min/kg | IC50 [43]: 28 µM | IC50 [44]: > 50 µM | IC50 [45]: > 50 µM
